This is an account of results in ChEMBL document CHEMBL1148251, “Syntheses of sphingosine-1-phosphate analogues and their interaction with EDG/S1P receptors” (Bioorg Med Chem Lett, 2004).

Holding throughout (format): cell-based
Test [1] deals with Sphingosine 1-phosphate receptor 1 (Homo sapiens) (UniProt P21453). In words: Percent binding affinity to displace radioligand [3H]SIP from Sphingosine 1-phosphate receptor Edg-1 expressed in CHO cells. The gist of the method: (§1)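 Whole transfected CHO cells (Edg-1, Edg-3 or Edg-5; mock-transfected control), confluent, rinsed twice in ice-cold buffer (20 mM Tris–HCl pH 7.5, 100 mM NaCl, 15 mM NaF, 0.4% BSA), then held on ice 90 min with 2 nM [3H]-S1P ± 1 µM test ligand. Unbound label washed off, cells solubilized in SDS/NaOH/Na2CO3, bound radioactivity counted by liquid scintillation; duplicate determinations, mean ± SD.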

Test [2] concerns the target Sphingosine 1-phosphate receptor 2 (Homo sapiens) (UniProt O95136). In words: Percent binding affinity to displace radioligand [3H]-SIP from EDG-5/S1P2 receptors expressed in CHO cells. The gist of the method: as §1
Test [3] concerns the target Sphingosine 1-phosphate receptor 3 (Homo sapiens) (UniProt Q99500). In words: Percent binding affinity to displace radioligand [3H]SIP from EDG-3/S1P3 receptors expressed in CHO cells. The gist of the method: as §1

Chain of Sphingosine 1-phosphate receptor 1 (Homo sapiens) (P21453 whole entry): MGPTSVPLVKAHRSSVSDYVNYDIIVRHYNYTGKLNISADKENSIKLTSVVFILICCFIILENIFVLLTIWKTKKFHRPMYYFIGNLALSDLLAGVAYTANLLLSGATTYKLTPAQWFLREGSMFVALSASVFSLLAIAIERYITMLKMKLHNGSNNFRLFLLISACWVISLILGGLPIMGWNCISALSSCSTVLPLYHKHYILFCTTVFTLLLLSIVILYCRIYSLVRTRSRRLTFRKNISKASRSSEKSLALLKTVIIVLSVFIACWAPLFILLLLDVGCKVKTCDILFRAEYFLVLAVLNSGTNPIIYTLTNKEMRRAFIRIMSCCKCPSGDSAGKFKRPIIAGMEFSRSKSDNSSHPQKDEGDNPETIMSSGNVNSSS
Chain of Sphingosine 1-phosphate receptor 3 (Homo sapiens) (Q99500 whole entry): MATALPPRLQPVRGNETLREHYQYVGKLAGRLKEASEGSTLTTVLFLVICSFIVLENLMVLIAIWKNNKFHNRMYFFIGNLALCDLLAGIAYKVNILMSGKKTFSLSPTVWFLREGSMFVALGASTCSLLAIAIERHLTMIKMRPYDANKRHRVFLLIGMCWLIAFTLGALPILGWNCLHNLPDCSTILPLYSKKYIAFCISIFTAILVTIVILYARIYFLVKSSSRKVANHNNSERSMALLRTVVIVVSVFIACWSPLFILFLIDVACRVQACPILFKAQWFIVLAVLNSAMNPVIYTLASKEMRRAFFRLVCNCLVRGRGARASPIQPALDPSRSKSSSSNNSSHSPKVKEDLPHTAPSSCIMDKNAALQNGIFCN
Chain of Sphingosine 1-phosphate receptor 2 (Homo sapiens) (O95136 whole entry): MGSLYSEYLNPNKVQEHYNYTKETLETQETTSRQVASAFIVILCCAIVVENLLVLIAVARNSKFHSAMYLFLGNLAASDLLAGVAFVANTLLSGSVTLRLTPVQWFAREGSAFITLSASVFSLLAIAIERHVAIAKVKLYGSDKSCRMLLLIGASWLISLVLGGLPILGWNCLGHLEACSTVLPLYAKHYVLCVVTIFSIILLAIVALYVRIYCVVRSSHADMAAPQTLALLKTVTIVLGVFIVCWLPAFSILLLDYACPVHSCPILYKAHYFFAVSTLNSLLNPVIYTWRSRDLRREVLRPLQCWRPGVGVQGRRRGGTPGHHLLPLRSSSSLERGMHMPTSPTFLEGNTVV

Consider `CCCCCCCCCCCCC/C=C/[C@@H](O)[C@H](COP(=O)(O)O)NCC`, for which, in test [1], the % binding is 51.4%.
Consider `CCCCCCCCCCCCCC[C@@H](N)COP(=O)(O)O`, for which the figures for the % binding in test [2] and in test [3] were 84% and 82%, respectively.
Compound `CCCCCCCCCCCCC/C=C/[C@@H](O)[C@H](COP(=O)(O)O)NC` registered a % binding in test [1] of 55.1%.
